Measurements from different studies.
Each line is one published result; the experiments were not run side by side.

SMILES	assay	test system	setting	solubility
Cn1cncc1[C@@](N)(c1ccc(Cl)cc1)c1ccc2c(c1)c(-c1cccc(Cl)c1)cc(=O)n2C	–	water	pH 7.6, 25 °C	0.12 µg/mL
Oc1ccccc1/C=N/c1c(-c2ccccc2)nc2ccc(Cl)cn12	–	aqueous buffer	pH 7	125 µg/mL
Cc1c(C(=O)O)ccc2c3n(nc12)[C@@H]1[C@H](C3)N(CC2CC2)[C@@]2(C(=O)Nc3cc(Cl)ccc32)[C@H]1c1cccc(Cl)c1F	–	aqueous buffer	pH 6.8	< 1 µg/mL
Cc1noc(C)c1CC(=O)N1CCOc2c(cc(-c3cccc(Cl)c3)cc2OCC2CCCN(C)C2)C1 (stereo not drawn)	–	water	–	75 µM
CC(=O)C(C)n1c(CN2CCN(c3cccc(Cl)c3)CC2)nc2c1c(=O)n(C)c(=O)n2C (stereo not drawn)	–	PBS	–	> 20 µM
O=C(C=Cc1ccccc1)Nc1cc(-c2ccnc(N3CCC(O)CC3)c2)ccn1	–	water	pH 7.4	~115 µg/mL
COc1ccc2cc3n(c(=O)c2c1OC)CCc1cc2c(cc1-3)OCO2	–	water	24 h, 25 °C	< 0.05 µg/mL
Cn1cnc2ccc(Nc3c(F)ccc(NS(=O)(=O)N4CC(F)C4)c3Cl)c(Cl)c2c1=O	–	aqueous buffer	pH 2.05	2 µg/mL
N=C(N)NCCC[C@H](NC(=O)[C@@H](NC(=O)[C@H](Cc1cscn1)NC(=O)CCc1ccccc1)C1CCCCC1)C(=O)c1nc2ccccc2s1	–	PBS	90 min, pH 7.4	> 10 µM
O=[N+]([O-])c1cccc(/C=N/c2c(-c3ccccc3)nc3ccc(Cl)cn23)c1	–	aqueous buffer	pH 7	25 µg/mL
C/C(=N/c1ccc(/N=C/c2ccc(/C=N/c3ccc(/N=C(/C)N(C)C)cc3)cc2)cc1)N(C)C	shake flask	PBS	pH 7.4, 25 °C	0.38 µg/mL
CCCc1cc(C(=O)OC)c(NC(=O)C2CCN(C(C)=O)CC2)s1	–	PBS	–	> 20 µM
